# Source: publication PMC3201796 (Cell host & microbe, 2011)
# Where two headings read alike, the source gives them in different places.
# Key:
# [1] = test system: HSV-2 (strain NS and RV-124); assay: Virus yield reduction assay; type: cell-based
# In short: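 HEL monolayers infected with HSV-2 clinical isolates NS or RV-124 at two moi for 2 h at 37 °C, then washed and given test compound in duplicate. At 24, 48 and 72 h, virus released by freeze-thaw and titrated by plaque assay on HEL cells.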
# [2] = MTT viability assay in epithelial TZM-Bl cells; type: cell-based, human; details: up to 1,000 μg/ml; data not shown
# In short: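 Confluent TZM-Bl epithelial monolayers exposed to a range of test compound concentrations for 3–4 days, then given MTT dye. Viable cells convert it to formazan, measured by optical density.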
# [3] = Cytostatic activity; type: cell-based; details: human, HEL cells, non-infected
# [4] = test system: HIV-1LAI; assay: Tonsillar tissue coinfected with HSV-2G and HIV-1LAI, p24 release; type: cell-based; details: 66 μg/ml
# In short: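 Tonsil tissue blocks (~2 mm) kept on collagen sponge at the air–liquid interface; 27 blocks per condition (9 per well). Infected with HSV-2 strain G, then HIV-1 LAI. Test compound added 12 h before infection and replenished at each medium change for the whole culture. p24 in medium over 3-day periods measured by bead-based assay. Six donors; means ± SEM.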
# [5] = test system: HSV-2G, HSV-2MS; assay: Human tonsillar tissue ex vivo infected with HSV-2; type: cell-based; details: 66 μg/ml
# [6] = in vivo; cited from earlier work
# [7] = test system: HSV-2G; assay: Tonsillar tissue coinfected with HSV-2G and HIV-1LAI, HSV-2 DNA release; type: cell-based; details: 66 μg/ml; coinfected with HIV-1LAI; n=6
# In short: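 Human tonsillar tissue blocks sequentially infected with HSV-2 G then HIV-1 LAI; 27 blocks per condition, 9 per well in 3 ml medium. Tenofovir at 66 µg/ml kept throughout culture; untreated donor-matched tissues as control. HSV-2 DNA release into medium measured by quantitative real-time PCR; release pooled from 27 blocks per donor; 6 donors.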
# [8] = test system: HSV-1F; assay: Human tonsillar tissue ex vivo infected with HSV-1; type: cell-based
# [9] = test system: PHKs; assay: Cytotoxicity by cell morphology; type: cell-based, human; details: non-infected
# In short: (§1)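 Run in non-infected cultures in parallel with the antiviral assay. Cells exposed to test compound and examined microscopically at day 3. MCC is the lowest concentration giving a detectable change in cell morphology.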
# [10] = test system: HIV-1; details: 1% vaginal gel, 889 women, CAPRISA 004; ref Abdool Karim et al., 2010; cited from earlier work
# [11] = test system: HSV-2; type: cell-based; details: day 6, M/M
# [12] = test system: HSV-2; type: cell-based; details: for Virus production (TCID50/ml): M/M
# [13] = test system: HSV-2; assay: HSV-2 cytopathicity in primary monocyte/macrophage cultures; type: cell-based; details: day 6, M/M
# [14] = test system: HSV-2; assay: HSV-2-infected athymic nude mice; type: in vivo
# In short: (§2)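 Female NMRI athymic nude or hairless mice (~20 g, ~4 weeks; groups of five) scarified over ~1 cm² lumbosacral area with HSV-1 KOS (5×10^3 PFU) or HSV-2 G (5×10^2). Test compound 1% in 100% DMSO or CAPRISA 004-type gel, topical twice daily for 5 days from 1-2 h post-infection; same vehicle without drug as placebo. Lesions and mortality recorded over one month; Kaplan-Meier survival, log-rank test.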
# [15] = test system: HEL cells; assay: Cytotoxicity by cell morphology; type: cell-based, human
# In short: as §1
# [16] = test system: HSV-1 and HSV-2; type: cell-based; details: Fibroblast, read-out: EC50 values (inhibition of cytopathicity), range
# In short: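 HEL fibroblasts or primary human keratinocytes (from neonatal foreskin) infected at 100 TCID50 per strain and grown 3 days at 37 °C, 5% CO2, with a range of test compound concentrations. CPE scored visually. […] Means of at least two independent experiments, ± SD.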
# [17] = Cytostatic activity; type: cell-based; details: human, PHKs, non-infected
# [18] = test system: HSV-1KOS; assay: Organotypic epithelial raft cultures infected with HSV-1; type: cell-based
# [19] = test system: HSV-2G; assay: Human cervico-vaginal tissue ex vivo infected with HSV-2G; type: cell-based; details: 150 μg/ml
# [20] = test system: HSV-2G; assay: Organotypic epithelial raft cultures infected with HSV-2; type: cell-based
# [21] = test system: HSV-1; assay: HSV-1-infected athymic nude mice; type: in vivo
# In short: as §2
# [22] = test system: HSV-2; details: 1% vaginal gel, CAPRISA 004; ref Cates, 2010; cited from earlier work
# [23] = 1% gel as in CAPRISA 004, topical
# [24] = 1% in DMSO, topical, 5 days from day of infection
smiles,measurement,setting,value
"C[C@H](Cn1cnc2c(N)ncnc21)OCP(=O)(O)O [Tenofovir, (R)-9-[2-(phosphonylmethoxypropyl)adenine]]",changes in cell number,"[1]; HEL cells, any drug concentration",no changes in cell number
same,EC99 (drug concentration that decreases virus titers by two orders of magnitude),"[1]; HSV-2 RV-124 and NS, two moi, 24, 48, 72 h post-infection, PFU reduction",214 to 390 µg/mL
same,MTT dye viability testing,[2],did not show measurable toxicity
same,CC50 at 3 days,[3],547 ± 39 µg/mL
same,inhibition of HIV-1LAI,[4],inhibited completely
same,reduction of replication vs donor-matched untreated tissue,[5]; HSV-2G,87 ± 12%
same,reduction of replication vs donor-matched untreated tissue,[5]; HSV-2MS,91.7 ± 3.2%
same,AUC24hr in cervico-vaginal fluid,[6],18.6 mg·h/mL
same,level in cervico-vaginal fluid at 24 hr post drug exposure,[6],~ 100 μg/ml
same,suppression of HSV-2G replication,[7],96 ± 1%
same,reduction of replication vs donor-matched untreated tissue,"[8]; 66 μg/ml, HSV-1F",99 ± 0.1%
same,EC50,"[8]; Human alphaherpesvirus 1, in Homo sapiens, read-out: EC50 for HSV suppression",7 µg/mL
same,Cell toxicity MCC (minimum cytotoxic concentration),[9],>200 µg/mL
same,reduction of HIV-1 sexual transmission,[10],39%
same,Virus production (PFU/ml),[11]; 0.04 μg/ml,8.5×10^4 PFU/ml
same,Virus production (PFU/ml),[11]; 0.2 μg/ml,7.3×10^4 PFU/ml
same,Virus production (PFU/ml),[11]; 1 μg/ml,6.6×10^4 PFU/ml
same,Virus production (PFU/ml),[11]; 5 μg/ml,1.9×10^4 PFU/ml
same,Virus production (PFU/ml),[11]; 20 μg/ml,2.2×10^3 PFU/ml
same,Virus production (PFU/ml),[11]; 100 μg/ml,No virus
same,Virus production (PFU/ml),[11]; 500 μg/ml,No virus
same,Virus production (TCID50/ml),"[12]; 0.04 μg/ml, day 6",3.2×10^5 TCID50/ml
same,Virus production (TCID50/ml),"[12]; 0.2 μg/ml, day 6",3×10^5 TCID50/ml
same,HSV-2 production,"[12]; 1 μg/ml or 0.2 μg/ml, no significant protective effect",2.4 to 3.0 × 10^5 TCID50/ml
same,Virus production (TCID50/ml),"[12]; 1 μg/ml, day 6",2.4×10^5 TCID50/ml
same,Virus production (TCID50/ml),"[12]; 5 μg/ml, day 6",7.2× 10^4 TCID50/ml
same,Virus production (TCID50/ml),"[12]; 20 μg/ml, day 6",1.3×10^4 TCID50/ml
same,drop in HSV-2 production,"[12]; 20 μg/ml, from 3.7 × 10^5 TCID50/ml in untreated",more than one log10
same,Virus production (TCID50/ml),"[12]; 100 μg/ml, day 6",No virus
same,Virus production (TCID50/ml),"[12]; 500 μg/ml, day 6 post infection",No virus
same,HSV-2 replication in M/M,[12]; 500 and 100 μg/ml,completely suppressed
same,Cytopathicity (CPE) (%),[13]; 0.04 μg/ml,85%
same,Cytopathicity (CPE) (%),[13]; 0.2 μg/ml,80%
same,Cytopathicity (CPE) (%),[13]; 5 μg/ml,60%
same,Cytopathicity (CPE) (%),[13]; 20 μg/ml,5%
same,Cytopathicity (CPE) (%),[13]; 100 μg/ml,None
same,Cytopathicity (CPE) (%),[13]; 500 μg/ml,None
same,appearance of lesions and death vs placebo gel,[14]; [23],delayed the appearance of herpesvirus-related lesions and subsequent death
same,morbidity and survival,[14]; [24],statistically significant suppression of morbidity and prolonged the survival
same,Cell toxicity MCC (minimum cytotoxic concentration),"[15]; HEL, non-infected, cell morphology",>400 µg/mL
same,cytotoxicity as assessed from HEL cell morphology,[15]; highest drug concentrations used (500 μg/ml),no signs of tenofovir cytotoxicity
same,EC50,[16],103 to 193 µg/mL
same,CC50 at 3 days,[17],> 50 µg/mL
same,log10 reduction in virus production,[18]; 50 μg/ml,0.81 log10
same,protection of virus-induced cytopathicity,[18]; 200 μg/ml,complete CPE protection
same,log10 reduction in virus production,"[18]; 200 μg/ml, 5 days of treatment",2.6 log10
same,reduction of HSV-2G replication (averaged over experiments),[19],78 ± 9%
same,HSV-2G DNA in culture medium,"[19]; untreated 6.6 log10 copies/ml, n=5",5.5 log10 copies/mL
same,activity against HSV-2 in rafts,[20]; 2 μg/ml,inactive
same,log10 reduction in virus production,[20]; 50 μg/ml,1.75 log10
same,protection of virus-induced cytopathicity,[20]; 200 μg/ml,complete CPE protection
same,log10 reduction in virus production,"[20]; 200 μg/ml, 5 days of treatment",5.4 log10
same,protection of raft epithelium (histology),[20]; 20 and 5 μg/ml,partially protective
same,appearance of lesions and death vs placebo gel,[21]; [23],delayed the appearance of herpesvirus-related lesions and subsequent death
same,morbidity and survival,[21]; [24],statistically significant suppression of morbidity and prolonged the survival
same,reduction of the risk of acquisition of HSV-2,[22],51%
